Measured values reported in ChEMBL document CHEMBL3244382, “Structural requirements for antileukemic activity among the naturally occurring and semisynthetic maytansinoids” (J Med Chem, 1978).
In brackets after ≈: the same amount, converted by molar mass. Activity calls are given as the source filed them.

What was measured:
Mus musculus [1] = test: Toxicity in PS mouse allografted with mouse P388 cells assessed as change in body weight at 100 ug/kg relative to control; type: organism-based; settings: in vivo, 0.1 mg/kg
In short: (§1)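 P388 (PS) leukemia in mice, 6 mice per dose group. Weight change is the difference in grams between treated and control animals. Survivors are recorded on toxicity day, normally 4 days after the first injection.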

Mus musculus [2] = test: Toxicity in PS mouse allografted with mouse P388 cells assessed as survival at 25 ug/kg after 4 days; type: organism-based; settings: in vivo, 0.025 mg/kg, 96 h
In short: (§2)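 PS (P388) leukemic mice, six started per dose group. Toxicity scored as survivors on the toxicity day over the number of mice started. The toxicity day is normally 4 days after the first injection.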

Mus musculus [3] = test: Toxicity in PS mouse allografted with mouse P388 cells assessed as change in body weight at 1.6 ug/kg relative to control; type: organism-based; settings: in vivo, 0.0016 mg/kg; in short: as §1
Mus musculus [4] = test: Toxicity in PS mouse allografted with mouse P388 cells assessed as change in body weight at 6.2 ug/kg relative to control; type: organism-based; settings: in vivo, 0.0062 mg/kg; in short: as §1
P388 [5] = test: Antitumor activity against mouse P388 cells allografted in PS mouse assessed as median survival time at 0.4 ug/kg relative to control; type: functional
In short: (§3)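 P388 leukemia (PS) in mice, six mice started per dose group. Read-out is T/C: median survival time of the treated group divided by that of the untreated control group, expressed as a percent. The NIH protocol counts a compound as active when T/C > 125%.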

Mus musculus [6] = test: Toxicity in PS mouse allografted with mouse P388 cells assessed as survival at 50 ug/kg after 4 days; type: organism-based; settings: in vivo, 0.05 mg/kg, 96 h; in short: as §2
Mus musculus [7] = test: Toxicity in PS mouse allografted with mouse P388 cells assessed as survival at 12.5 ug/kg after 4 days; type: organism-based; settings: in vivo, 0.0125 mg/kg, 96 h; in short: as §2
KB = test: Cytotoxicity against human KB cells; type: functional; settings: read-out: ED50 (the source's name)
Mus musculus [8] = test: Toxicity in PS mouse allografted with mouse P388 cells assessed as change in body weight at 3.1 ug/kg relative to control; type: organism-based; settings: in vivo, 0.0031 mg/kg; in short: as §1
Mus musculus [9] = test: Toxicity in PS mouse allografted with mouse P388 cells assessed as survival at 1.6 ug/kg after 4 days; type: organism-based; settings: in vivo, 0.0016 mg/kg, 96 h; in short: as §2
Mus musculus [10] = test: Toxicity in PS mouse allografted with mouse P388 cells assessed as change in body weight at 25 ug/kg relative to control; type: organism-based; settings: in vivo, 0.025 mg/kg; in short: as §1
P388 [11] = test: Antitumor activity against mouse P388 cells allografted in PS mouse assessed as median survival time at 100 ug/kg relative to control; type: functional; in short: as §3
Mus musculus [12] = test: Toxicity in PS mouse allografted with mouse P388 cells assessed as survival at 100 ug/kg after 4 days; type: organism-based; settings: in vivo, 0.1 mg/kg, 96 h; in short: as §2
Mus musculus [13] = test: Toxicity in PS mouse allografted with mouse P388 cells assessed as change in body weight at 0.4 ug/kg relative to control; type: organism-based; settings: in vivo, 0.0004 mg/kg
In short: (§4)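 PS (P388 leukemia) mice, six per dose group. Toxicity read as the difference in grams between the weights of treated and control animals.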

Tubulin (Homo sapiens) = Tubulin (Homo sapiens) (UniProt P68371+Q9H4B7+P0DPH7+P68366+Q13509+Q71U36+P04350+Q3ZCM7+P07437+P68363+Q9BQE3+Q6PEY2+Q13885+Q9BVA1+Q9BUF5); test: Inhibition of brain tubulin polymerization (unknown origin) at 37 degC by spectrophotometry
Mus musculus [14] = test: Toxicity in PS mouse allografted with mouse P388 cells assessed as survival at 6.2 ug/kg after 4 days; type: organism-based; settings: in vivo, 0.0062 mg/kg, 96 h; in short: as §2
P388 [15] = test: Antitumor activity against mouse P388 cells allografted in PS mouse assessed as median survival time at 25 ug/kg relative to control; type: functional; in short: as §3
Mus musculus [16] = test: Toxicity in PS mouse allografted with mouse P388 cells assessed as change in body weight at 0.8 ug/kg relative to control; type: organism-based; settings: in vivo, 0.0008 mg/kg; in short: as §4
Mus musculus [17] = test: Toxicity in PS mouse allografted with mouse P388 cells assessed as survival at 0.8 ug/kg after 4 days; type: organism-based; settings: in vivo, 0.0008 mg/kg, 96 h; in short: as §2
Mus musculus [18] = test: Toxicity in PS mouse allografted with mouse P388 cells assessed as survival at 0.4 ug/kg after 4 days; type: organism-based; settings: in vivo, 0.0004 mg/kg, 96 h; in short: as §2
Mus musculus [19] = test: Toxicity in PS mouse allografted with mouse P388 cells assessed as survival at 3.1 ug/kg after 4 days; type: organism-based; settings: in vivo, 0.0031 mg/kg, 96 h; in short: as §2
P388 [20] = test: Antitumor activity against mouse P388 cells allografted in PS mouse assessed as median survival time at 0.8 ug/kg relative to control; type: functional; in short: as §3
P388 [21] = test: Antitumor activity against mouse P388 cells allografted in PS mouse assessed as median survival time at 6.2 ug/kg relative to control; type: functional; in short: as §3
P388 [22] = test: Antitumor activity against mouse P388 cells allografted in PS mouse assessed as median survival time at 50 ug/kg relative to control; type: functional; in short: as §3
P388 [23] = test: Antitumor activity against mouse P388 cells allografted in PS mouse assessed as median survival time at 12.5 ug/kg relative to control; type: functional; in short: as §3
Mus musculus [24] = test: Toxicity in PS mouse allografted with mouse P388 cells assessed as change in body weight at 50 ug/kg relative to control; type: organism-based; settings: in vivo, 0.05 mg/kg; in short: as §1
Mus musculus [25] = test: Toxicity in PS mouse allografted with mouse P388 cells assessed as change in body weight at 12.5 ug/kg relative to control; type: organism-based; settings: in vivo, 0.0125 mg/kg; in short: as §1
P388 [26] = test: Antitumor activity against mouse P388 cells allografted in PS mouse assessed as median survival time at 1.6 ug/kg relative to control; type: functional; in short: as §3
Paracentrotus lividus = test: Antimitotic activity against sea urchin eggs assessed as drug level causing inhibition of mitosis; type: functional; settings: Egg
P388 [27] = test: Antitumor activity against mouse P388 cells allografted in PS mouse assessed as median survival time at 3.1 ug/kg relative to control; type: functional; in short: as §3
P388 [28] = test: Antitumor activity against mouse P388 cells allografted in PS mouse assessed as median survival time at 400 ug/kg relative to control; type: functional; in short: as §3
Mus musculus [29] = test: Toxicity in PS mouse allografted with mouse P388 cells assessed as change in body weight at 200 ug/kg relative to control; type: organism-based; settings: in vivo, 0.2 mg/kg; in short: as §1
Mus musculus [30] = test: Toxicity in PS mouse allografted with mouse P388 cells assessed as change in body weight at 400 ug/kg relative to control; type: organism-based; settings: in vivo, 0.4 mg/kg; in short: as §1
Mus musculus [31] = test: Toxicity in PS mouse allografted with mouse P388 cells assessed as survival at 400 ug/kg after 4 days; type: organism-based; settings: in vivo, 0.4 mg/kg, 96 h; in short: as §2
P388 [32] = test: Antitumor activity against mouse P388 cells allografted in PS mouse assessed as median survival time at 200 ug/kg relative to control; type: functional; in short: as §3
Mus musculus [33] = test: Toxicity in PS mouse allografted with mouse P388 cells assessed as survival at 200 ug/kg after 4 days; type: organism-based; settings: in vivo, 0.2 mg/kg, 96 h; in short: as §2

| SMILES | Activity (Mus musculus [1]) | Activity (Mus musculus [2]) | Activity (Mus musculus [3]) | Activity (Mus musculus [4]) | Activity (Mus musculus [6]) | Activity (Mus musculus [7]) | EC50 (KB) | Activity (Mus musculus [8]) | Activity (Mus musculus [9]) | Activity (Mus musculus [10]) | T/C (P388 [11]) | Activity (Mus musculus [12]) | inhibition (Tubulin (Homo sapiens)) | Activity (Mus musculus [14]) | T/C (P388 [22]) | Activity (Mus musculus [24]) | Activity (Paracentrotus lividus) | Activity (Mus musculus [29]) | T/C (P388 [32]) | Activity (Mus musculus [33]) | further results |
| --- | --- | --- | --- | --- | --- | --- | --- | --- | --- | --- | --- | --- | --- | --- | --- | --- | --- | --- | --- | --- | --- |
| COc1cc2cc(c1Cl)N(C)C(=O)C[C@H](OC(=O)[C@H](C)N(C)C(C)=O)[C@]1(C)O[C@H]1[C@H](C)[C@@H]1C[C@@](O)(NC(=O)O1)[C@H](OC)/C=C/C=C(\C)C2 [MAYTANSINE] | -0.4 g | Non-toxic | 1.6 g | 1.3 g | Non-toxic | Non-toxic | 0.0061 ng/mL (≈ 0.00881 nM) | -0.1 g | Non-toxic | 0.6 g | <80% | Non-toxic | Active | Non-toxic | 125% | 0.3 g | 1 ×10⁻⁷ mol/L |  |  |  | T/C (P388 [5]): 125%; Activity (Mus musculus [13]): 1.7 g; T/C (P388 [15]): 220%; Activity (Mus musculus [16]): 1.4 g; Activity (Mus musculus [17]): Non-toxic; Activity (Mus musculus [18]): Non-toxic; Activity (Mus musculus [19]): Non-toxic; T/C (P388 [20]): 145%; T/C (P388 [21]): 195%; T/C (P388 [23]): 190%; Activity (Mus musculus [25]): 1.6 g; T/C (P388 [26]): 155%; T/C (P388 [27]): 165% |
| CCCS[C@]12C[C@H](OC(=O)N1)[C@@H](C)[C@@H]1O[C@@]1(C)[C@@H](OC(=O)[C@H](C)N(C)C(C)=O)CC(=O)N(C)c1cc(cc(OC)c1Cl)C/C(C)=C/C=C/[C@H]2OC | 2.8 g |  |  |  | Non-toxic |  | 0.18 ng/mL (≈ 0.24 nM) |  |  |  | 114% | Non-toxic | Active |  | 111% | -1.3 g | 1 ×10⁻⁸ mol/L | 0.1 g | 114% | Non-toxic | T/C (P388 [28]): 114%; Activity (Mus musculus [30]): -0.7 g; Activity (Mus musculus [31]): Non-toxic |
| COc1cc2cc(c1Cl)NC(=O)/C=C/C(C)=C/[C@H](C)[C@@H]1C[C@@](O)(NC(=O)O1)[C@H](OC)/C=C/C=C(\C)C2 | 0.8 g | Non-toxic | 1 g | 0.7 g | Non-toxic | Non-toxic | 2 ng/mL (≈ 3.87 nM) | 1.4 g | Non-toxic | -0.8 g | 120% | Non-toxic | Active | Non-toxic | 120% | 1.8 g | 1 ×10⁻⁸ mol/L | 1.2 g | 104% | Non-toxic | T/C (P388 [15]): 108%; Activity (Mus musculus [19]): Non-toxic; T/C (P388 [21]): 87%; T/C (P388 [23]): <80%; Activity (Mus musculus [25]): 0.7 g; T/C (P388 [26]): 104%; T/C (P388 [27]): 95% |
| CCO[C@]12C[C@H](OC(=O)N1)[C@@H](C)[C@@H]1O[C@@]1(C)[C@@H](OC(=O)[C@H](C)N(C)C(=O)C(C)C)CC(=O)N(C)c1cc(cc(OC)c1Cl)C/C(C)=C/C=C/[C@H]2OC | 3.4 g |  |  |  | Non-toxic |  | 1.2 ng/mL (≈ 1.6 nM) |  |  |  | 109% | Non-toxic | Active |  | 100% | 1.3 g | 1 ×10⁻⁷ mol/L | 0.3 g | 134% | Non-toxic | T/C (P388 [28]): 149%; Activity (Mus musculus [30]): -0.9 g; Activity (Mus musculus [31]): Non-toxic |
